Measurements reported in ChEMBL document CHEMBL4350992, “Identification of Diketopiperazine-Containing 2-Anilinobenzamides as Potent Sirtuin 2 (SIRT2)-Selective Inhibitors Targeting the "Selectivity Pocket", Substrate-Binding Site, and NAD+-Binding Site” (J Med Chem, 2019).
Activity calls are given as the source filed them. The rule behind the calls is not given here.

How the values were obtained:
[1] = target: T1, NAD-dependent protein deacetylase sirtuin-1 (Homo sapiens) (UniProt Q96EB6); test: Inhibition of SIRT1 in human MCF7 cells assessed as H3K9Ac expression at 0.1 uM measured after 24 hrs by Western blot analysis relative to H3; assay type: cell-based
T1 sequence (whole entry): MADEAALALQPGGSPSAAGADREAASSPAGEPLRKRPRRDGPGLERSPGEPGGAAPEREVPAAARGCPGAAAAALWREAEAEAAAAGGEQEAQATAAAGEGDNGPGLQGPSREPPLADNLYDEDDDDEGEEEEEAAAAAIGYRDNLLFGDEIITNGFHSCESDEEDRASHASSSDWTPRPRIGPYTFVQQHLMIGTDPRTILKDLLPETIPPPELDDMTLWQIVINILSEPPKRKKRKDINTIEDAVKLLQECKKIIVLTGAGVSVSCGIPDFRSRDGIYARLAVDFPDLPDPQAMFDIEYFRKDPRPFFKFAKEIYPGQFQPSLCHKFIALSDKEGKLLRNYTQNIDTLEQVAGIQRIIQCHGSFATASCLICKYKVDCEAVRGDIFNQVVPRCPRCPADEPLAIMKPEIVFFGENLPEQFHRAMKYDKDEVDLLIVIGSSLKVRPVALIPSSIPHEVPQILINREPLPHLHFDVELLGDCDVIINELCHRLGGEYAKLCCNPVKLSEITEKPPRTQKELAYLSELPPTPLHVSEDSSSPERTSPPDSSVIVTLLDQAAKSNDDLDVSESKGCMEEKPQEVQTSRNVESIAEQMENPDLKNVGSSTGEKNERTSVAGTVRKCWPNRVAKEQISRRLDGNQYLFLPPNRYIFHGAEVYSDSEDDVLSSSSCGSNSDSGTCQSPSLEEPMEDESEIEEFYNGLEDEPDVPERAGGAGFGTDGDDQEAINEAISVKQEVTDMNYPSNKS
How it was run: (§1)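 MCF-7 cells (5×10⁵ per dish) were treated 24 h, lysed in SDS buffer and protein was quantified by BCA. Equal protein was run on 5–20% SDS-PAGE and transferred to PVDF. Blots were probed for H3K9Ac, H3, acetyl-α-tubulin and α-tubulin, then given HRP secondaries and ECL detection. Acetyl/total ratios came from blot optical density.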

[2] = target: T2, NAD-dependent protein deacetylase sirtuin-2 (Homo sapiens) (UniProt Q8IXJ6); test: Inhibition of SIRT2 in human MCF7 cells assessed as accumulation of acetylated-alpha tubulin at 0.1 uM measured after 24 hrs by Western blot analysis relative to alpha-tubulin; assay type: cell-based; how it was run: as §1
T2 sequence (whole entry): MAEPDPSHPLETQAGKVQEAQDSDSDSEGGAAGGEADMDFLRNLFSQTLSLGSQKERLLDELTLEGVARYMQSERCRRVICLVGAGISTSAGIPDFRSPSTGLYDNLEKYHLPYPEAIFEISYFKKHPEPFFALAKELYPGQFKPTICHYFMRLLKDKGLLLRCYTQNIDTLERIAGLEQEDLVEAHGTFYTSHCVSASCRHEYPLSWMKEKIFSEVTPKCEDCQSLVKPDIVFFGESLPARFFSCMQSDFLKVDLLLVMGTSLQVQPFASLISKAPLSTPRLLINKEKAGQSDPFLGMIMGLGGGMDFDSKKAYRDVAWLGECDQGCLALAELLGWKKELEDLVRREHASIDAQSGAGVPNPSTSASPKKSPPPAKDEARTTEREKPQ

[3] = target: T1, NAD-dependent protein deacetylase sirtuin-1 (Homo sapiens); test: Inhibition of human N-terminal His-tagged SIRT1 expressed in Escherichia coli at 50 uM using p53 (Arg-His-Lys-Lys(Ac)) (379 to 382 residues) as substrate incubated for 3 hrs measured up to 30 mins by fluorescence assay relative to control
[4] = target: T2, NAD-dependent protein deacetylase sirtuin-2 (Homo sapiens); test: Inhibition of human N-terminal His-tagged SIRT2 expressed in Escherichia coli at 10 uM using p53 (Gln-Pro-Lys-Lys(Ac)) (317 to 320 residues) as substrate incubated for 3 hrs measured up to 30 mins by fluorescence assay relative to control
[5] = tested on: MCF7; test: Growth inhibition of human MCF7 cells at 15 uM measured after 72 hrs by AlamarBlue assay; assay type: functional, cell-based
How it was run: (§2)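 MCF-7 cells in DMEM with 10% FBS were seeded at 1×10³ cells/well. After 24 h at 37°C, 5% CO₂, compound in medium was added at varying concentrations for 72 h. AlamarBlue was then added for 3 h and fluorescence read (ex 540/em 590 nm). Percent growth was calculated from the readings, and GI50 from the dose response. Three independent determinations.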

[6] = tested on: N2a; test: Induction of neurite outgrowth in mouse Neuro2a cells at 0.2 to 2 uM measured after 24 hrs by microscopic analysis; assay type: functional, cell-based
How it was run: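 N2a cells were plated at 1×10⁴ cells/mL in DMEM with 10% FBS, then switched to DMEM with 2% FBS for differentiation. Compound was added for 24 or 48 h and morphology scored by microscopy. A cell counted as differentiated if it had ≥1 neurite longer than twice the soma diameter; ≥100 cells were counted per condition. Triplicate experiments, mean ± SD, one-way ANOVA with Dunnett's test.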

[7] = target: T2, NAD-dependent protein deacetylase sirtuin-2 (Homo sapiens); test: Inhibition of human N-terminal His-tagged SIRT2 expressed in Escherichia coli at 50 uM using p53 (Gln-Pro-Lys-Lys(Ac)) (317 to 320 residues) as substrate incubated for 3 hrs measured up to 30 mins by fluorescence assay relative to control
[8] = target: T1, NAD-dependent protein deacetylase sirtuin-1 (Homo sapiens); test: Inhibition of human N-terminal His-tagged SIRT1 expressed in Escherichia coli at 100 uM using p53 (Arg-His-Lys-Lys(Ac)) (379 to 382 residues) as substrate incubated for 3 hrs measured up to 30 mins by fluorescence assay relative to control
[9] = target: T3, NAD-dependent protein deacetylase sirtuin-3, mitochondrial (Homo sapiens) (UniProt Q9NTG7); test: Inhibition of human N-terminal His-tagged SIRT3 (102 to 399 residues) expressed in Escherichia coli at 100 uM using p53 (Gln-Pro-Lys-Lys(Ac)) (317 to 320 residues) as substrate incubated for 3 hrs measured up to 30 mins by fluorescence assay relative to control
T3 sequence (whole entry): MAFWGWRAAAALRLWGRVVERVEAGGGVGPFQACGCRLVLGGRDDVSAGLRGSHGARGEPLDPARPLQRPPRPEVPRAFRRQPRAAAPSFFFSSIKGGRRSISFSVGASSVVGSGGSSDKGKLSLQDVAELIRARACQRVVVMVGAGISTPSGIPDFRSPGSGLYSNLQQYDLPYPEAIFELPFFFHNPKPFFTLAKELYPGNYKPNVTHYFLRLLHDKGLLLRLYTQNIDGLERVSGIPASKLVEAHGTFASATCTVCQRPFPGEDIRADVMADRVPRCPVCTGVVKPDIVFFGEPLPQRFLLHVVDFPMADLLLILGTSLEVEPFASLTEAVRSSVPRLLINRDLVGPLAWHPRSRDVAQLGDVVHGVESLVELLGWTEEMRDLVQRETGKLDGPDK

[10] = target: NAD-dependent protein deacylase sirtuin-5, mitochondrial (Homo sapiens) (UniProt Q9NXA8); test: Inhibition of human N-terminal His-tagged SIRT5 (37 to 310 residues) expressed in Escherichia coli at 100 uM using flour de lys succinyl as substrate incubated for 3 hrs measured up to 30 mins by fluorescence assay relative to control
[11] = tested on: MCF7; test: Growth inhibition of human MCF7 cells at 30 uM measured after 72 hrs by AlamarBlue assay relative to control; assay type: functional; settings: MCF7, 72 h, read-out: GI; how it was run: as §2
[12] = tested on: MCF7; test: Growth inhibition of human MCF7 cells measured after 72 hrs by AlamarBlue assay; assay type: functional; settings: MCF7, 72 h; how it was run: as §2

Chain of NAD-dependent protein deacylase sirtuin-5, mitochondrial (Homo sapiens) (Q9NXA8 37-310 limits assumed): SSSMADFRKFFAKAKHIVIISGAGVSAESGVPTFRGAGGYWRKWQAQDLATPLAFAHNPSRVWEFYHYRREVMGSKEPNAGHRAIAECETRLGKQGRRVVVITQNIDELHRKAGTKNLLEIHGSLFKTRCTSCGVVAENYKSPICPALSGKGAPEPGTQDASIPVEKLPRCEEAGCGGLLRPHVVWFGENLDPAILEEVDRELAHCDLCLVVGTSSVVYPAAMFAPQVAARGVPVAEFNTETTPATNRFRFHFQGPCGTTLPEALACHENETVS

## O=C(CCCCCCC(=O)Nc1ccccc1)NO
[1]
  fold change (FC): 1.3
[2]
  fold change (FC): 1.61

## CC(C)(C)OC(=O)NCCCCNC(=O)CNC(=O)c1ccccc1Nc1cccc(OCCc2ccccc2)c1
[3]
  inhibition: 23%
[4]
  inhibition: 83%

## CCCCCCCCCCCCCC(=S)NCCCC[C@H](NC(=O)OCc1ccccc1)C(=O)Nc1ccccc1
[5]
  growth inhibition (GI): Active
[6]
  Activity: Active

## NC(=O)c1ccccc1Nc1cccc(OCCc2ccc3ccccc3c2)c1
[3]
  inhibition: 7%
[4]
  inhibition: 75%

## CCCCCNC(=O)c1ccccc1Nc1cccc(OCCc2ccccc2)c1
[3]
  inhibition: 9%
[4]
  inhibition: 50%

## CCCNC(=O)c1ccccc1Nc1cccc(OCCc2ccccc2)c1
[3]
  inhibition: 8%
[4]
  inhibition: 58%

## NC(=O)Cc1ccccc1Nc1cccc(OCCc2ccccc2)c1
[3]
  inhibition: 19%
[4]
  inhibition: 68%

## C[C@H](NC(=O)c1ccccc1Nc1cccc(OCCc2ccccc2)c1)C(N)=O
[3]
  inhibition: 15%
[4]
  inhibition: 81%

## NC(=O)CNC(=O)c1ccccc1Nc1cccc(OCCc2ccccc2)c1
[3]
  inhibition: 10%
[4]
  inhibition: 85%

## CC(C)CCNC(=O)c1ccccc1Nc1cccc(OCCc2ccccc2)c1
[3]
  inhibition: 8%
[4]
  inhibition: 45%
[7]
  inhibition: 70%

## NC(=O)c1ccccc1Nc1cccc(OCCc2ccccc2)c1
[3]
  inhibition: 12%
[4]
  inhibition: 90%
[8]
  inhibition: 17%
[9]
  inhibition: 17%
[10]
  inhibition: 8%
[11]
  inhibition of growth at 30 µM: 30%
[6]
  Activity: Active

## O=C(NC1CCCCC1)c1ccccc1Nc1cccc(OCCc2ccccc2)c1
[3]
  inhibition: 15%
[4]
  inhibition: 28%

## O=C(NC1CCN(Cc2ccccc2)CC1)c1ccccc1Nc1cccc(OCCc2ccccc2)c1
[3]
  inhibition: 8%
[4]
  inhibition: 56%

## CC(C)(C)OC(=O)NCCNC(=O)c1ccccc1Nc1cccc(OCCc2ccccc2)c1
[3]
  inhibition: 11%
[4]
  inhibition: 77%

## O=C(NCCO)c1ccccc1Nc1cccc(OCCc2ccccc2)c1
[3]
  inhibition: 12%
[4]
  inhibition: 76%

## CONC(=O)c1ccccc1Nc1cccc(OCCc2ccccc2)c1
[3]
  inhibition: 6%
[4]
  inhibition: 63%

## O=C(O)CNC(=O)c1ccccc1Nc1cccc(OCCc2ccccc2)c1
[3]
  inhibition: 8%
[4]
  inhibition: 50%

## CCCCNC(=O)c1ccccc1Nc1cccc(OCCc2ccccc2)c1
[3]
  inhibition: 2%
[4]
  inhibition: 57%

## O=C(NCCc1ccccc1)c1ccccc1Nc1cccc(OCCc2ccccc2)c1
[3]
  inhibition: 5%
[4]
  inhibition: 46%

## C#CCNC(=O)c1ccccc1Nc1cccc(OCCc2ccccc2)c1
[3]
  inhibition: 12%
[4]
  inhibition: 77%

## CC(C)(C)OC(=O)NCCCCCNC(=O)CNC(=O)c1ccccc1Nc1cccc(OCCc2ccccc2)c1
[3]
  inhibition: 14%
[4]
  inhibition: 83%

## O=C(O)c1ccccc1Nc1cccc(OCCc2ccccc2)c1
[3]
  inhibition: 2.5%
[4]
  inhibition: 12%

## CN(C)CCNC(=O)c1ccccc1Nc1cccc(OCCc2ccccc2)c1
[3]
  inhibition: 18%
[4]
  inhibition: 59%
[7]
  inhibition: 74%

## O=C(c1ccccc1Nc1cccc(OCCc2ccccc2)c1)N1CCOCC1
[3]
  inhibition: 4%
[4]
  inhibition: 71%

## O=C(NO)c1ccccc1Nc1cccc(OCCc2ccccc2)c1
[3]
  inhibition: 13%
[4]
  inhibition: 68%

## O=C(NOC1CCCCO1)c1ccccc1Nc1cccc(OCCc2ccccc2)c1 (stereo not drawn)
[3]
  inhibition: 8%
[4]
  inhibition: 54%

## CC(C)(C)OC(=O)NCCCNC(=O)c1ccccc1Nc1cccc(OCCc2ccccc2)c1
[3]
  inhibition: 4%
[4]
  inhibition: 57%

## C[C@H](NC(=O)[C@H](CCCCNC(=S)CNC(=O)c1ccccc1Nc1cccc(OCCc2ccccc2)c1)NC(=O)OCc1ccccc1)C(N)=O
[12]
  GI50: 8.43 µM
[6]
  Activity: Active

## O=C(Nc1ccccc1)c1ccccc1Nc1cccc(OCCc2ccccc2)c1
[3]
  inhibition: 9%
[4]
  inhibition: 44%

## CCN(CC)C(=O)c1ccccc1Nc1cccc(OCCc2ccccc2)c1
[3]
  inhibition: 11%
[4]
  inhibition: 61%

## Cc1cc(C)nc(SCC(=O)Oc2cccc(Nc3ccccc3C(N)=O)c2)n1
[3]
  inhibition: 7%
[4]
  inhibition: 26%

## O=C(NCc1ccccc1)c1ccccc1Nc1cccc(OCCc2ccccc2)c1
[3]
  inhibition: 12%
[4]
  inhibition: 70%

## COC(=O)CNC(=O)c1ccccc1Nc1cccc(OCCc2ccccc2)c1
[3]
  inhibition: 17%
[4]
  inhibition: 72%
